Assay results reported in ChEMBL document CHEMBL1681731, “Synthesis, in vitro anti-inflammatory and cytotoxic evaluation, and mechanism of action studies of 1-benzoyl-β-carboline and 1-benzoyl-3-carboxy-β-carboline derivatives” (Bioorg Med Chem, 2011).

What was measured:
RAW264.7 [1] = experiment: Antiinflammatory activity against mouse RAW264.7 cells assessed as reduction of lipopolysaccharide/interferon-gamma induced PGE2 production at 10 uM after 18 hrs; type: functional; settings: RAW264.7, 18 h
In short: (§1)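 RAW 264.7 macrophages (passages 9–20) stimulated with LPS/IFN-γ; compound tested at 1, 3 and 10 µM. Supernatant PGE2 measured by competitive EIA: anti-PGE2 antibody plus peroxidase-PGE2 tracer, 1 h RT; TMB/H2O2 30 min; H2SO4 stop; A450. Results given as % inhibition.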

[2] = Cytotoxicity activity against human KBVIN cells assessed as growth inhibition at 10 ug/ml after 72 hrs sulforhodamine B assay; type: functional
In short: (§2)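 Cells kept in RPMI-1640/10% FBS with antibiotics at 37 °C, 5% CO2. Trypsinized cells seeded and given compound from DMSO-diluted stock. Incubated 72 h, then fixed with 10% TCA. Stained 10 min with 0.4% sulforhodamine B in 1% HOAc, washed, dye dissolved in 10 mM Trizma. A515 read; growth relative to net protein increase of controls.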

[3] = Cytotoxicity against mouse […] cells by MTT assay; type: functional
In short: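 Viability of RAW 264.7 cells taken as mitochondrial reduction of MTT to formazan. Formazan read at OD550.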

DU-145 = experiment: Cytotoxicity activity against human DU145 cells assessed as growth inhibition at 10 ug/ml after 72 hrs sulforhodamine B assay; type: functional; settings: DU-145, 72 h; in short: as §2
RAW264.7 [4] = experiment: Antiinflammatory activity against mouse RAW264.7 cells assessed as reduction of lipopolysaccharide/interferon-gamma induced PGE2 production at 3 uM after 18 hrs; type: functional; settings: RAW264.7, 18 h; in short: as §1
[5] = Antiinflammatory activity against mouse […] cells assessed as inhibition of lipopolysaccharide/interferon-gamma induced nitric oxide production; type: functional, cell-based
In short: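 RAW 264.7 cells in DMEM/10% FCS, passages 9–20. Nitrite induced by LPS (1 µg/mL) plus IFN-γ (50 U/mL) for 18 h with or without compound. Griess reagent (1% sulfanilamide, 0.1% naphthylenediamine in 5% H3PO4) read at OD550. EC50 calculated.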

[6] = Antiinflammatory activity against human neutrophil assessed as inhibition of N-formyl-l-methionyl phenylalanine/cytochalasin B-induced elastase release; type: functional, cell-based
In short: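 Neutrophils (6 × 10^5/mL) supplemented with 100 µM MeO-Suc-Ala-Ala-Pro-Val-p-nitroanilide, equilibrated 2 min at 37 °C, then given drug or 0.1% DMSO vehicle for 5 min. Activated with 100 nM FMLP plus 0.5 µg/mL cytochalasin B. Absorbance at 405 nm followed continuously. Release expressed as percent of drug-free activated control. IC50 computed; mean ± SEM, n = 3.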

[7] = Therapeutic index, ratio of CC50 for mouse […] cells to EC50 for inhibition of lipopolysaccharide/interferon-gamma induced nitric oxide production in mouse […] cells; type: cell-based; settings: read-out: TI
KB = experiment: Cytotoxicity activity against human KB cells assessed as growth inhibition at 10 ug/ml after 72 hrs sulforhodamine B assay; type: functional; in short: as §2
RAW264.7 [8] = experiment: Antiinflammatory activity against mouse RAW264.7 cells assessed as reduction of lipopolysaccharide/interferon-gamma induced PGE2 production at 1 uM by EIA; type: functional; in short: as §1
A549 = experiment: Cytotoxicity activity against human A549 cells assessed as growth inhibition at 10 ug/ml after 72 hrs sulforhodamine B assay; type: functional; settings: A549, 72 h; in short: as §2
[9] = Antiinflammatory activity against human neutrophil assessed as inhibition of N-formyl-l-methionyl phenylalanine/cytochalasin B-induced superoxide anion generation by spectrophotometry; type: functional, cell-based
In short: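 Ferricytochrome c (0.5 mg/mL) reduction, SOD-inhibitable, with 1 mM Ca2+. Neutrophils (6 × 10^5 cells/mL) equilibrated 2 min at 37 °C, then drug or 0.1% DMSO for 5 min. Cytochalasin B 1 µg/mL preincubation, then 100 nM FMLP for 3 min. A550 monitored continuously with stirring. IC50 computed; mean ± SEM, n = 3.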

| Structure (SMILES) | EC50 ([5]; Mus musculus, read-out: EC50) [µM] | IC50 [6] [µM] | IC50 [9] [µM] | EC50 [5] | inhibition at 10 µM (RAW264.7 [1]) [%] | GI50 [2] [µM] | CC50 [3] [µM] | GI50 (DU-145) [µM] | inhibition at 3 µM (RAW264.7 [4]) [%] | selectivity ratio [7] | GI50 (KB) [µM] | inhibition at 1 µM (RAW264.7 [8]) [%] | GI50 (A549) [µM] |
| --- | --- | --- | --- | --- | --- | --- | --- | --- | --- | --- | --- | --- | --- |
| COC(=O)c1cc2c([nH]c3ccccc32)c(C(=O)c2ccc(OC)cc2)n1 | 0.51 | > 30 | > 30 | – | – | > 40 | 1.95 | > 40 | 100 | 4 | > 40 | 98 | > 40 |
| COc1ccc(C(=O)c2nccc3c2[nH]c2ccccc23)cc1 | 4.59 | > 30 | > 30 | – | 95 | > 40 | 83.4 | > 40 | 95 | 18 | > 40 | 0 | > 40 |
| OC(c1ccc(Br)cc1)c1nccc2c1[nH]c1ccccc12 (stereo unspecified) | 0.74 | 14.2 | 8.84 | – | 34 | 14.5 | 70.1 | 13.3 | 21 | 95 | 15.9 | 0 | 19 |
| Cc1ccccc1C(=O)c1nccc2c1[nH]c1ccccc12 | 2.12 | > 30 | > 30 | – | 82 | > 40 | – | > 40 | 44 | > 2000 | > 40 | 0 | > 40 |
| O=C(c1cccc(Br)c1)c1nccc2c1[nH]c1ccccc12 | 1.16 | > 30 | > 30 | – | – | > 40 | 51.4 | > 40 | 98 | 44 | > 40 | 97 | > 40 |
| COc1ccc2c(c1)c(CC(=O)O)c(C)n2C(=O)c1ccc(Cl)cc1 [INDOMETHACIN] | – | 32 | 38.3 | – | – | – | – | – | – | – | – | – | – |
| CC(O)c1nccc2c1[nH]c1ccccc12 (stereo unspecified) | – | > 30 | 9.4 | Not Active | 0 | > 40 | 0.28 | > 40 | 0 | – | > 40 | 0 | > 40 |
| N=C(N)NN [PIMAGEDINE] | 22.6 | – | – | – | 42 | – | 358 | – | 21 | 16 | – | 8 | – |
| CC(=O)O[C@H]1C(=O)[C@@]2(C)[C@H]([C@H](OC(=O)c3ccccc3)[C@]3(O)C[C@H](OC(=O)[C@H](O)[C@@H](NC(=O)c4ccccc4)c4ccccc4)C(C)=C1C3(C)C)[C@]1(OC(C)=O)CO[C@@H]1C[C@@H]2O [PACLITAXEL] | – | – | – | – | – | > 1 | – | 0.00555 | – | – | 0.00487 | – | 0.00558 |

Now from value to compound, other results behind:

| EC50 ([5]; Mus musculus, read-out: EC50) [µM] | IC50 [6] [µM] | IC50 [9] [µM] | EC50 [5] | Structure (SMILES) | inhibition at 10 µM (RAW264.7 [1]) [%] | GI50 [2] [µM] | CC50 [3] [µM] | GI50 (DU-145) [µM] | inhibition at 3 µM (RAW264.7 [4]) [%] | selectivity ratio [7] | GI50 (KB) [µM] | inhibition at 1 µM (RAW264.7 [8]) [%] | GI50 (A549) [µM] |
| --- | --- | --- | --- | --- | --- | --- | --- | --- | --- | --- | --- | --- | --- |
| 0.31 | > 30 | 7.88 | – | OC(c1ccccc1)c1nccc2c1[nH]c1ccccc12 (stereo unspecified) | 0 | 22.6 | 57.4 | > 40 | 0 | 186 | > 40 | 0 | > 40 |
| 0.3 | > 30 | > 30 | – | O=C(c1ccc(Br)cc1)c1nccc2c1[nH]c1ccccc12 | – | > 40 | 149 | > 40 | 100 | 492 | > 40 | 98 | > 40 |
| 6.97 | > 30 | > 30 | – | O=C(c1ccccc1Br)c1nccc2c1[nH]c1ccccc12 | 89 | > 40 | 53.8 | > 40 | 37 | 8 | > 40 | 0 | > 40 |
| 1.06 | – | 16.6 | – | O=C(c1cccc([N+](=O)[O-])c1)c1nccc2c1[nH]c1ccccc12 | 96 | > 40 | 21.6 | > 40 | 95 | 20 | > 40 | 0 | > 40 |
| – | 1.92 | 1.12 | – | O=c1cc(N2CCOCC2)oc2c(-c3ccccc3)cccc12 [LY-294002] | – | – | – | – | – | – | – | – | – |
| 2.08 | – | – | – | COc1ccc(C(O)c2nccc3c2[nH]c2ccccc23)cc1 (stereo unspecified) | 19 | – | 1590 | – | 0 | 764 | – | 0 | – |
| 2.67 | > 30 | > 30 | – | O=C(c1ccccc1)c1nccc2c1[nH]c1ccccc12 | 82 | > 40 | 131 | > 40 | 39 | 49 | > 40 | 0 | > 40 |
